Assay results as given in the RNAGym collection of RNA variant scans (doi:10.1126/science.aae0568).
Variants at the floor of the assay were thinned out.

B1: tRNA (parent)
chain: GUUCCGUUGGCGUAAUGGUAACGCGUCUCCCUCCUAAGGAGAAGACUGCGGGUUCGAGUCCCGUACGGAACG

Variants of: B1
Experiment: yeast fitness relative to wild type (ratio to wild type); higher = fitter; tRNA-Arg(CCU), competitive growth, 37 C, YPD
Summary of the method: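 Amplicons of the tRNA-Arg(CCU) gene were sequenced, 100-nucleotide paired-end, from the start population and from each end population of a pooled yeast competition. The competition, in six parallel replicates, lasted 24 hours in YPD at 37°C. Fitness relative to wild type was calculated from changes in genotype frequencies. Genotypes had to have ≥ 100 starting reads, and estimates < 0.5 were set to 0.5.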

| Variant | yeast fitness |
| --- | --- |
| C22G C27U | 0.884 |
| C22G C27A | 0.604 |
| C22A C34U | 0.761 |
| C22A C34G | 0.686 |
| C22A G25C G63A | 0.622 |
| C22A G41C U53C | 0.656 |
| C22G C33U A36C A40U | 0.665 |
| C22G C30U A37G A43U G67A | 0.603 |
| C22A C30U C34G A70U | ≤ 0.5 |
| C22G G38A | 0.776 |
| C22A U28A U47G | ≤ 0.5 |
| C22G A42C C60G | ≤ 0.5 |
| C22G G23C A43C G50C | ≤ 0.5 |
| C22A C33G A43C A69C | ≤ 0.5 |
| C22G C29A G58A C61G A70U | ≤ 0.5 |
| C22G C34G A40C A69U | 0.769 |
| C22A U28C C30U G44A | ≤ 0.5 |
| C22G C31U C46U A69U | 0.526 |
| C22G C27G C33U G39A G41A | ≤ 0.5 |
| C22G C29G C46U A70U | 0.592 |
| C22G C30G U59G | ≤ 0.5 |

| Variant | yeast fitness |
| --- | --- |
| C22G C46A C62U G63A | 0.651 |
| C22G A43G A70U | 0.683 |
| C22A C62U A65C | 0.663 |
| C22G C34U C46A | ≤ 0.5 |
| C22G A43C U53C C55G | ≤ 0.5 |
| C22G C49G G68A | 0.529 |
| C22G C27G C31G G41A C61G A69U | ≤ 0.5 |
| C22A C33A C60A | 0.642 |
| C22G A43C A70U | 0.593 |
| C22G C29G A36C G39C C46G G52A G67C | ≤ 0.5 |
| C22A C31G C46A C49U | ≤ 0.5 |
| C22G C31U U59G | 0.539 |
| C22G C31G C61A | ≤ 0.5 |
| C22G C27G C33U G41A | 0.631 |
| C22A U26A C29G G50C | ≤ 0.5 |
| C22G C30A G51A | ≤ 0.5 |
| C22G C46U | 0.929 |
| C22A C30A U54C C55G | ≤ 0.5 |
| C22A G23C C34U A36G A40U | 0.548 |
| C22A C30A C33U C61G C62U | ≤ 0.5 |
| C22G C31G | 0.745 |

| Variant | yeast fitness |
| --- | --- |
| C22G C31U | 1 |
| C22G C31A | 0.78 |
| C22A G23C C30U C66G | ≤ 0.5 |
| C22G A43U C46G | ≤ 0.5 |
| C22A U47C C61G | ≤ 0.5 |
| C22G C31G G58C G67C | ≤ 0.5 |
| C22A G25A G48A C61G | ≤ 0.5 |
| C22G G41A C62A G63C | 0.615 |
| C22G A36C A40G G58C C60A | ≤ 0.5 |
| C22G G39C | 0.823 |
| C22G G39A | 0.773 |
| C22G C27G A45U A57G A70G | 0.595 |
| C22G C24U C29U C30G U53A U54A | ≤ 0.5 |
| C22G G39A A70G | 0.599 |
| C22G C27G A43U A45C U54A | ≤ 0.5 |
| C22A U28G C31G A42U G58C | ≤ 0.5 |
| C22A G25C C62A | 0.559 |
| C22G A42G U59A G68C | ≤ 0.5 |
| C22G C27G C31G C61G | 0.575 |
| C22A G23A C33U C34G G51A | ≤ 0.5 |
| C22A G25A G68A | 0.676 |

| Variant | yeast fitness |
| --- | --- |
| C22A C33A | 0.718 |
| C22A C33G | 0.701 |
| C22G A45C C49U A57U C62A | 0.619 |
| C22A C31A | 0.789 |
| C22G C29U A37U | 0.589 |
| C22G C61U G68A | ≤ 0.5 |
| C22A U47A G48A A70G | ≤ 0.5 |
| C22A G25A C31G G48C | ≤ 0.5 |
| C22G C24A C61G C66A | ≤ 0.5 |
| C22G A70C | 0.963 |
| C22G A70U | 1.01 |
| C22G A57U C66U | 0.524 |
| C22G C31U A65G | 0.867 |
| C22G C27G C31G A37G C61G A69U | 0.758 |
| C22A C29U C33G C46U C62U | ≤ 0.5 |
| C22A C30U | 0.647 |
| C22A C30G | 0.636 |
| C22G A43U U54C C62U | ≤ 0.5 |
| C22G A36C U47A A69C | ≤ 0.5 |
| C22A U47A A65U | ≤ 0.5 |
| C22A U47A A65G | 0.573 |
